Activity calls are given as the source filed them. The calls are words filed in the database; no cut-off is given here.
Legend:
DU-145 = assay: Cytotoxicity against human DU145 cells after 72 hrs by MTS assay; format: functional; conditions: DU-145, 72 h, read-out: TC50 (the source's name)
[1] = molecular target: T1, DNA (cytosine-5)-methyltransferase 1 (Homo sapiens, UniProt P26358); assay: Inhibition of human recombinant DNMT1 expressed in […] assessed as inhibition of tritiated methyl incorporation from [3H]-labeled AdoMet into hemimethylated DNA duplex after 2 hrs by liquid scintillation counting analysis; format: cell-based
T1 sequence (P26358 whole entry): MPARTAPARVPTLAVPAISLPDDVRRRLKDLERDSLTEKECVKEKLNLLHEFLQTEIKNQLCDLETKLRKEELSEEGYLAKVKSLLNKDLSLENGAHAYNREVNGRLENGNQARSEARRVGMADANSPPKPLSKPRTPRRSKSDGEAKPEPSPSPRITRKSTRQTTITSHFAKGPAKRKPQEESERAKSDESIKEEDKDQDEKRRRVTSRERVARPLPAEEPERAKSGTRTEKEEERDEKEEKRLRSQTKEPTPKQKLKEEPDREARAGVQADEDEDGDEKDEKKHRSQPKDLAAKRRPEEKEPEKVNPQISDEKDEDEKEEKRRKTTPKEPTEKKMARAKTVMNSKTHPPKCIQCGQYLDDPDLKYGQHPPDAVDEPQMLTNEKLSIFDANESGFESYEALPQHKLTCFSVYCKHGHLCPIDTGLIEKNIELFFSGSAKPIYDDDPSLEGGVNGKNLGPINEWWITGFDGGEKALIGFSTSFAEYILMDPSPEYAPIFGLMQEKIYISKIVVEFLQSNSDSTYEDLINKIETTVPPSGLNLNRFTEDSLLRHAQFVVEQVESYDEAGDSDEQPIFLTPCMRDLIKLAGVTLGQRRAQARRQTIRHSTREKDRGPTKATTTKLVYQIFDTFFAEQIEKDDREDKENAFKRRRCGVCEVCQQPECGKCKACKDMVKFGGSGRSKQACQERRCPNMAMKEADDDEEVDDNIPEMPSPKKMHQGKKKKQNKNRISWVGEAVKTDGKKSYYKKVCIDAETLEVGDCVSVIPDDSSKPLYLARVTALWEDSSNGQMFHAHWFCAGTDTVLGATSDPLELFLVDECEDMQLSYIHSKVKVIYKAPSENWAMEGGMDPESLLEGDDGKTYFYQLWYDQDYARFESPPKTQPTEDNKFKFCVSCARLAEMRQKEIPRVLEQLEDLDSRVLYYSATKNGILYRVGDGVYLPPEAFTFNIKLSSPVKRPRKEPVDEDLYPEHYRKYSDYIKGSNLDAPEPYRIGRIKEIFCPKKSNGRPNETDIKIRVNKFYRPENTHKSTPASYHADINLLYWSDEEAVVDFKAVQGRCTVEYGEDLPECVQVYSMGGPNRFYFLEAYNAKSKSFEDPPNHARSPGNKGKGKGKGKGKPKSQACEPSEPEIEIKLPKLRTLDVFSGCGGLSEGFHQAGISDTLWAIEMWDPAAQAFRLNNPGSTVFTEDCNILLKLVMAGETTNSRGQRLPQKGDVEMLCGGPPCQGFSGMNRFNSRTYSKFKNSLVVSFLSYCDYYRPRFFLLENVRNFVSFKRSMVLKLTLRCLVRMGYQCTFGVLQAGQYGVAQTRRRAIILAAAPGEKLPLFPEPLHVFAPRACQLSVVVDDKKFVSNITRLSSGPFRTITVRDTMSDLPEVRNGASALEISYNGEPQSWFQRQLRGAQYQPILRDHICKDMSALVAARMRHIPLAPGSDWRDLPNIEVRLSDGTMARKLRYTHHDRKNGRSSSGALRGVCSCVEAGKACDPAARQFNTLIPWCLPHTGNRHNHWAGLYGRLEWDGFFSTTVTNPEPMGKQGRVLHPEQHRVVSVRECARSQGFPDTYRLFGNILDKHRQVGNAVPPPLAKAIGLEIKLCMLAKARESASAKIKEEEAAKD
Method in brief: (§1)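 Human recombinant DNMT1 transferred tritiated methyl from [3H]-AdoMet onto a short hemimethylated DNA duplex carrying 8 CpGs, and direct incorporation of the radiolabel was measured. Compounds were first screened at a single concentration.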

[2] = molecular target: T1, DNA (cytosine-5)-methyltransferase 1; assay: Inhibition of human recombinant DNMT1 expressed in […] assessed as inhibition of tritiated methyl incorporation from [3H]-labeled AdoMet into hemimethylated DNA duplex at 500 uM after 2 hrs by liquid scintillation counting analysis relative to control; format: cell-based; method in brief: as §1
[3] = Inhibition of G9a (unknown origin) by [3H]-SAM incorporation assay
Method in brief: (§2)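 In vitro methyltransferase activity was quantified with a biotin–avidin microplate kinetic assay based on [3H]-SAM incorporation. G9a was tested up to 1 mM.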

[4] = Inhibition of Escherichia coli DAM by [3H]-SAM incorporation assay; method in brief: as §2
[5] = molecular target: DNA (cytosine-5)-methyltransferase 3A (Mus musculus) (UniProt O88508); assay: Binding affinity to mouse Dnmt3A catalytic domain assessed as inhibition of AdoHcy binding at 0.85 mM by WaterLOGSY spectroscopic analysis
[6] = Inhibition of Spiroplasma M.SssI using unmethylated DNA as substrate after 2 hrs by agarose gel electrophoresis

IC50 [1]	inhibition [2]	Compound	CC50 (DU-145)	other results
80 µM		O=C(O)[C@@H]1[C@H](Cc2c[nH]c3ccccc23)CCN1Sc1ccc([N+](=O)[O-])cc1[N+](=O)[O-]	250 µM	
	inactive	O=C(O)[C@H](Cc1c[nH]c2ccccc12)n1c(=O)[nH]c2ccccc2c1=O		
	inactive	O=C(O)C[C@H](Cc1c[nH]c2ccccc12)N1C(=O)c2ccccc2C1=O		
	inactive	O=C(CN1C(=O)c2ccccc2C1=O)N[C@@H](Cc1c[nH]c2ccccc12)C(=O)O		
73 µM		O=C(O)[C@H]1[C@@H](Cc2c[nH]c3ccccc23)CCN1C(=O)c1ccccc1	232 µM	
128 µM		O=C(O)[C@@H]1[C@H](Cc2c[nH]c3ccccc23)CCN1C(=O)c1ccc2ccccc2c1	280 µM	
	50%	O=C(O)C1C(Cc2c[nH]c3ccccc23)CCN1C(=O)c1ccccc1 (stereo not given)		IC50 [3]: > 1000 µM; IC50 [4]: > 750 µM
390 µM		O=C(O)[C@H](Cc1c[nH]c2ccccc12)N1C(=O)c2ccccc2C1=O	660 µM	inhibition [5]: 50%; IC50 [6]: 0.115 µM
98 µM		O=C(O)[C@@H]1[C@H](Cc2c[nH]c3ccccc23)CCN1C(=O)c1ccccc1	230 µM	
50 µM		O=C(O)[C@H]1[C@@H](Cc2c[nH]c3ccccc23)CCN1C(=O)c1ccc2ccccc2c1	130 µM	
	50%	O=C(O)C1C(Cc2c[nH]c3ccccc23)CCN1C(=O)c1ccc2ccccc2c1 (stereo not given)		
	inactive	O=C(O)[C@@H]1[C@H](Cc2c[nH]c3ccccc23)CCN1C(=O)CN1C(=O)c2ccccc2C1=O		
	inactive	O=C(O)[C@H](Cc1c[nH]c2ccccc12)CN1C(=O)c2ccccc2C1=O		

More lines, now with the values behind:

Compound	IC50 [1]	inhibition [2]	CC50 (DU-145)	other results
O=C(O)[C@@H](Cc1c[nH]c2ccccc12)CN1C(=O)c2ccccc2C1=O		inactive		
O=C(O)[C@H](Cc1csc2ccccc12)N1C(=O)c2ccccc2C1=O	230 µM			
N[C@@H](Cc1c[nH]c2ccccc12)C(=O)O		inactive		
O=C(O)[C@H](Cc1cc(=O)[nH]c2ccccc12)N1C(=O)c2ccccc2C1=O		inactive		
O=C(O)[C@H](Cc1c[nH]c2ccccc12)NSc1ncccc1[N+](=O)[O-]	20 µM		211 µM	
O=C(O)CN1C(=O)c2ccccc2C1=O		inactive		
NC(=O)[C@H](Cc1c[nH]c2ccccc12)N1C(=O)c2ccccc2C1=O		inactive		
O=C(O)[C@H](Cc1c[nH]c2ccccc12)NSc1ccc([N+](=O)[O-])cc1[N+](=O)[O-]	40 µM		103 µM	
O=C(O)[C@H](Cc1ccccc1)N1C(=O)c2ccccc2C1=O		inactive		
O=C(O)[C@H](Cc1c[nH]cn1)N1C(=O)c2ccccc2C1=O		inactive		

From ChEMBL document CHEMBL3108732, “Synthesis and evaluation of analogues of N-phthaloyl-l-tryptophan (RG108) as inhibitors of DNA methyltransferase 1” (J Med Chem, 2014)
